From ChEMBL document CHEMBL5247671, “Design and Synthesis of Pyrazole-Based Macrocyclic Kinase Inhibitors Targeting BMPR2” (ACS Med Chem Lett, 2023) come the findings set out here.

Test [1] deals with BMP-2-inducible protein kinase (Homo sapiens) (UniProt Q9NSY1). Description: Inhibition of recombinant BMP2K (unknown origin) at 10 uM by DSF assay relative to staurosporine. The gist of the method:
(§1)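 Differential scanning fluorimetry on an in-house panel of 90 recombinant kinases. Stabilization is read as the shift in melting temperature (ΔTm) relative to ligand-free protein. Staurosporine served as the positive control, and binding was also compared against its ΔTm.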

Test [2] deals with Vascular endothelial growth factor receptor 1 (Homo sapiens) (UniProt P17948). In words: Inhibition of recombinant FLT1 (unknown origin) at 10 uM by DSF assay relative to staurosporine. The gist of the method:
as §1
For orientation: Differential scanning fluorimetry follows unfolding on heating by fluorescence.

For test [3], the target named is T1, Tyrosine-protein kinase Mer (Homo sapiens) (UniProt Q12866).
T1 sequence (whole entry): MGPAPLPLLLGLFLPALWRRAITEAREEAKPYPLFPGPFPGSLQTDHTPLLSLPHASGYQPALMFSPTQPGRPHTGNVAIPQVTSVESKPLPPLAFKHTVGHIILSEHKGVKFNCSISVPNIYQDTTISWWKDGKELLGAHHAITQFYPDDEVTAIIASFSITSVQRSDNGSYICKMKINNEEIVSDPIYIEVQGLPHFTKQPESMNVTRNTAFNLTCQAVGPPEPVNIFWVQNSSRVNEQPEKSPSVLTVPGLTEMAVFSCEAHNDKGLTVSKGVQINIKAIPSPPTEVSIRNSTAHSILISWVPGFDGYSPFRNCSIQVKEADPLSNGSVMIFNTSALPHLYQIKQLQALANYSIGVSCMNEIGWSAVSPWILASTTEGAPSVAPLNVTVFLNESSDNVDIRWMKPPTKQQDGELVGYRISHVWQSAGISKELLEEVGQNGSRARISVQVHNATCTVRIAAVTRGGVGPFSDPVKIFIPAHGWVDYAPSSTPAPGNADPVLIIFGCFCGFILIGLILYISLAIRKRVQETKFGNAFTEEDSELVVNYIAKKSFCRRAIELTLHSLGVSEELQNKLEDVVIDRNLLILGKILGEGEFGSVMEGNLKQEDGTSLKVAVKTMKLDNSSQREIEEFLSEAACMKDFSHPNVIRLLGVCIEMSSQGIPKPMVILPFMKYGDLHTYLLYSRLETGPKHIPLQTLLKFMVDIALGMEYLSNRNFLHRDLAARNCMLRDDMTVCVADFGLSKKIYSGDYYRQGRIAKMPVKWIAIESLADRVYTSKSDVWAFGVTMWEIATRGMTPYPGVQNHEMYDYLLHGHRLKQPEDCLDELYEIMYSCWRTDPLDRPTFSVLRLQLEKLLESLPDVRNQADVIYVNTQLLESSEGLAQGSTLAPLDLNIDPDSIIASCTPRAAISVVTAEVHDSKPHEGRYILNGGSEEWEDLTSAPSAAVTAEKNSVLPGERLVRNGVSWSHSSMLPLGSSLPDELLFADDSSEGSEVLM
Description: Inhibition of recombinant MERTK (unknown origin) at 10 uM by DSF assay relative to staurosporine. Put shortly:
as §1

Chain of BMP-2-inducible protein kinase (Homo sapiens) (Q9NSY1 whole entry, looked up): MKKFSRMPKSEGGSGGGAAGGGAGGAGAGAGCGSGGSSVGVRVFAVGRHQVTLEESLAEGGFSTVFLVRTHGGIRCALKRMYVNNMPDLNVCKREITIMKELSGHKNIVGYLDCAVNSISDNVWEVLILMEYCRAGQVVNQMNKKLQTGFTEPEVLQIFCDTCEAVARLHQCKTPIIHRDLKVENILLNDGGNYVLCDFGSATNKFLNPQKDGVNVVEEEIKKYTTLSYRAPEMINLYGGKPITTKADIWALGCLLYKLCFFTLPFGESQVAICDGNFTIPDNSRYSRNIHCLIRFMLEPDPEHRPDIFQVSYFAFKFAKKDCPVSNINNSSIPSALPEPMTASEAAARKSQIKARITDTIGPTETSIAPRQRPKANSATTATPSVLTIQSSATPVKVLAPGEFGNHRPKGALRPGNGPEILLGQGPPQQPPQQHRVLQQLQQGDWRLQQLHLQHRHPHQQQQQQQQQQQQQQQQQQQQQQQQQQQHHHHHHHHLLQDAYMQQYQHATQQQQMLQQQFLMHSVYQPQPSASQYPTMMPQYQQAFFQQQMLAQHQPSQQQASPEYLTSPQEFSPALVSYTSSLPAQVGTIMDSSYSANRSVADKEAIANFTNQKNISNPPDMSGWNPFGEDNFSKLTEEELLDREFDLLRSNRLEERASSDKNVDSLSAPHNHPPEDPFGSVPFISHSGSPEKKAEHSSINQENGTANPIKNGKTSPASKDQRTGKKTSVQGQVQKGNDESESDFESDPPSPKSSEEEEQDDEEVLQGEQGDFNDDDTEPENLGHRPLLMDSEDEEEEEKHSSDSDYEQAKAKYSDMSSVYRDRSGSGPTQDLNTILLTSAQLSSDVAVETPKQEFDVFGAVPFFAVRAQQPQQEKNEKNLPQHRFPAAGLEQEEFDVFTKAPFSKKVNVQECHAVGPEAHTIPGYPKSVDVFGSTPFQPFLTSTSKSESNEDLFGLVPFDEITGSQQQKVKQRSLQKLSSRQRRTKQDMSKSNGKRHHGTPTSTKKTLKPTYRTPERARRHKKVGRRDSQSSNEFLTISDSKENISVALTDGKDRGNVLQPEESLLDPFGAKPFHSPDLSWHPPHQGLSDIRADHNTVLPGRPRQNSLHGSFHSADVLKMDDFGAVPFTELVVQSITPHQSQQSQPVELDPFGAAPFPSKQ
Chain of Vascular endothelial growth factor receptor 1 (Homo sapiens) (P17948 whole entry): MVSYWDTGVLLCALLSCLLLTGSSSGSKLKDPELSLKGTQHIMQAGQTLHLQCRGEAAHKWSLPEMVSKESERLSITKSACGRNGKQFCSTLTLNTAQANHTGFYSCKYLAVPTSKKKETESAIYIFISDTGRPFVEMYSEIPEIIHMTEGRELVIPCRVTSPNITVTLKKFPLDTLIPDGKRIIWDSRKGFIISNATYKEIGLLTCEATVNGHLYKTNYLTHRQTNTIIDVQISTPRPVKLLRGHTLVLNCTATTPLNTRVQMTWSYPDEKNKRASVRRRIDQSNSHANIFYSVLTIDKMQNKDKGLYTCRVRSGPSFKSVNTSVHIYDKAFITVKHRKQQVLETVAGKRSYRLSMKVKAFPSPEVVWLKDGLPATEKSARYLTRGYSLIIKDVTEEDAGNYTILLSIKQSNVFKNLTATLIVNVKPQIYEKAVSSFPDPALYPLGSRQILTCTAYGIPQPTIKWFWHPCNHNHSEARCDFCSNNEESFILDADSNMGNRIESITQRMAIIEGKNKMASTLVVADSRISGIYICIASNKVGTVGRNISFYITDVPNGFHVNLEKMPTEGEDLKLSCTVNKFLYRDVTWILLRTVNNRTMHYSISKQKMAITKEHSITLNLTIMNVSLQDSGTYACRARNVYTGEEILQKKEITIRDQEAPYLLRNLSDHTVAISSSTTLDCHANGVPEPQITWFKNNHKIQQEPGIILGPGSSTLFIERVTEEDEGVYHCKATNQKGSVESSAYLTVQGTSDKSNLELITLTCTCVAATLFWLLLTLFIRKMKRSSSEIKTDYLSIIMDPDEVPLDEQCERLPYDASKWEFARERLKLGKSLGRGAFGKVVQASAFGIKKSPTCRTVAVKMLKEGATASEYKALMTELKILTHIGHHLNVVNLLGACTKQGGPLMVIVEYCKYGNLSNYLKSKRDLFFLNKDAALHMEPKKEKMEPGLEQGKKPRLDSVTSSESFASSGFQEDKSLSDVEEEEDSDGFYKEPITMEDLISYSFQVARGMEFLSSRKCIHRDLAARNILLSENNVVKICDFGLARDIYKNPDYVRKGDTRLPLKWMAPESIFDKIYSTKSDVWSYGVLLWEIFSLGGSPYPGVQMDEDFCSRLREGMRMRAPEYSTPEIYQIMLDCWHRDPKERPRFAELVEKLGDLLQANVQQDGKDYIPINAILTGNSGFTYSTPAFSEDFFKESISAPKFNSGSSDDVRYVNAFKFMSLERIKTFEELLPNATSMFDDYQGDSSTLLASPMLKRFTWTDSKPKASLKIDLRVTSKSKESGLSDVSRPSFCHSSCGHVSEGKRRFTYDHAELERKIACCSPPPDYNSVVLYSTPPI

The term inhibition denotes the relative decrease from the control value, in per cent. For `O=C1NCCc2ccc(cc2)Nc2nccc(n2)Nc2cc1[nH]n2`, the inhibition in test [1] stood at 30%; in test [2] it was 36%; in test [3], 48%.
